# ERp5 block: inhibitors of ERp5-driven insulin aggregation, primary screen, biochemical, turbidity, absorbance 650 nm, single point | AID 651711, 2012 | 90 min | 350,000 compounds, 0.05% hits | inhibition, % at 9.99 µM | Protein disulfide-isomerase A6 (Homo sapiens), Q15084;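 active = mean replicate inhibition above about 25%, with every replicate also reaching it, limit read from the data, passing the limit was not always enough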
# FN deposit inh: inhibitors of fibronectin matrix deposition, primary screen, AH1F cells, Alexa488-fibronectin fluorescence, plate reader; 350,000 compounds, 0.086% hits; AH1F fibroblasts, overnight; inhibition, % at 12.6 µM;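 active = mean inhibition across replicates of 30% or more, regardless of how many single replicates reach that level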;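 also: positive control wells lacked labelled fibronectin entirely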
#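 Material: AH1F fibroblast monolayer depositing Alexa488-labelled fibronectin into matrix | Input: 10000 AH1F cells/well | Medium: DMEM plus 2% serum, read in PBS | Reagent: Alexa488-fibronectin, 24 nM final in well | Compound dosing: One dose per compound, pinned | Schedule: 1 h adhesion, overnight exposure | Measured by: Fluorescence at 485 nm excitation, 525 nm emission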
# PDI turbidity: inhibitors of human PDI, primary screen, biochemical, turbidity, single point, plate reader | Protein disulfide-isomerase (Homo sapiens), P07237 | PDI insulin aggregation turbidity, A650, 90 min | inhibition, % at 10 µM | 350,000 compounds, 0.052% hits;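 active = mean inhibition across replicates of 30% or more, whatever share of single replicates reach that level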
# Target sequence (P07237 whole entry, looked up): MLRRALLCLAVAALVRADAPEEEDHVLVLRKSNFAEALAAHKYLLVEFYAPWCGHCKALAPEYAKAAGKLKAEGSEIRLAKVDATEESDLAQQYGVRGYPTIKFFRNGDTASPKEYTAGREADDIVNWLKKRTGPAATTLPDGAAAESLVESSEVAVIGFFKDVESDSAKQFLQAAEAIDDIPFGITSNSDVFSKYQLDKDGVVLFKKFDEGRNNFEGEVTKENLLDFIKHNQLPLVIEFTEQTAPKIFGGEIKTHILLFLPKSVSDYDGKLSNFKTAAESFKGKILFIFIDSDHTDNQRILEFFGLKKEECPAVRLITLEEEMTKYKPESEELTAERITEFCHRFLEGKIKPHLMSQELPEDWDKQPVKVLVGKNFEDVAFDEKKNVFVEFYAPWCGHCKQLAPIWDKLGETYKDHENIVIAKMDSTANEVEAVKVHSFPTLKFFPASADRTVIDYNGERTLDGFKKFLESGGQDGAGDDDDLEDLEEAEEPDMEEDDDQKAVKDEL
# HIV Env fusion: inhibitors of HIV-1 Env-driven cell-cell fusion, primary screen, HeLa-JRFL effector, CEM21 target cells, luciferase; inhibition, % at 12.3 µM; 360,000 compounds, 1.1% hits; AID 651610, 2012;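 active = mean replicate inhibition score of at least 50 and every replicate individually at or above 50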;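 also: 0% = plate neutral controls and 100% = maraviroc near 300 nM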
# INS-1E GSIS act: GLuc luminescence reporter in INS-1E cells, primary screen for activators of glucose-dependent secretion of insulin. 370,000 compounds, 0.61% hits. AID 743287, 2014. activation, % at 16.6 µM. INS-1E GLuc reporter insulin secretion, 2-3 h;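 active = lowest replicate activation of at least 40%, so every replicate reaches that level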;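 also: 0% = median of neutral control wells and 100% = median of IBMX positive control wells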
# * = called active by the depositor; / = not tested or not shown; [ ] = remark or other dose. The list is not random: actives were taken first. Their share in the collection is about 1.4%.
SMILES,ERp5 block,FN deposit inh,PDI turbidity,HIV Env fusion,INS-1E GSIS act
COC(=O)C1=C(C)NC(C)=C(C(=O)OC)C1C(=O)OCC(=O)NC1CCCCC1C (stereo not given),-2.4,4.8,-39.6,68.2*,8.9
CC(C)[C@H](C)NC(=O)N(C)C[C@H]1OCc2ccccc2-c2ccccc2C(=O)N([C@@H](C)CO)C[C@@H]1C,0.1,-5.1,/,55.8*[16.7 µM],13.1
C[C@H]1CN([C@@H](C)CO)C(=O)Cc2cc(NC(=O)Cc3ccccc3)ccc2O[C@@H]1CN(C)S(=O)(=O)c1cccs1,-1.1,-6.7,/,10.1[16.7 µM],21.2
Cc1sc(NC(=O)c2ccco2)c(C(c2cccnc2)N2CCC(C)CC2)c1C (stereo not given),/,-2.9,-1.5,62.1*,9.6
CCc1ccc(C(=O)COC(=O)C(Cc2ccccc2)NC(=O)c2ccc(Cl)cc2)cc1 (stereo not given),/,-3.2,-9.8,-51.6,/
COc1ccc(NC(=O)COc2ccc(C(=O)NC3CCCc4ccccc43)cc2OC)cc1 (stereo not given),/,-7.0,-18.5,-44.3,175.6*
CC[C@]12c3[nH]c4cc(CCC(=O)N(C)C)ccc4c3CCN1C(=O)[C@@H](CC(=O)NCc1ccc(OC)c(OC)c1)C[C@@H]2C(=O)N1CCN(C(=O)c2ccco2)CC1,-3.3,-5.4,-1.5,/,-3.1
CCN(CC)S(=O)(=O)c1ccc(/C=C/C(=O)OCC(=O)NC(=O)C2COc3ccccc3O2)cc1 (stereo not given),-11.9,2.6,-10.5,-0.3,-11.9
CO[C@@H]1CN(C)C(=O)c2ccc(NC(=O)Nc3c(C)noc3C)cc2OC[C@@H](C)N(CC2CC2)C[C@H]1C,-1.5,-2.1,/,-10.8[16.7 µM],14.4
C[C@H](CO)N1C[C@H](C)[C@H](CN(C)S(=O)(=O)c2cccc(F)c2)Oc2cc(C#CCN(C)C)ccc2S1(=O)=O,4.0,5.1,/,-12.8[16.7 µM],10.2
O=C(Cc1ccncc1)NCC[C@@H]1CC[C@H](NC(=O)Nc2ccc(F)cc2)[C@@H](CO)O1,-0.1,/,/,-12.4[16.7 µM],-1.8
COc1ccc(NC(=O)C2=CC(c3cccs3)=NS(=O)(=O)N2C)cc1,-6.5,-3.5,/,88.7*,/
COc1ccc(-c2sc3ccccc3c2C#CC2(O)CCCCC2)cc1,6.0,-13.6,-0.1,49.3,-1.3
COc1ccc2c3c(n(C)c2c1)[C@H](CO)N(S(C)(=O)=O)CC31CCN(C(=O)C2CC2)CC1,5.0,/,/,/,17.5
Cc1ccc(NC(=O)c2oc3ccc(S(=O)(=O)N4CCOCC4)cc3c2C)cc1C,/,-1.4,1.7,-13.6,79.3*
COC(=O)C1=C(C)NC2=C(C(=O)CCC2)C1c1cn(Cc2ccc(Cl)cc2Cl)nc1-c1ccccc1 (stereo not given),/,0.5,0.0,109.6*,/
CO[C@@H]1CN(C)C(=O)c2ccc(NC(=O)C3CCOCC3)cc2OC[C@H](C)N(Cc2nccs2)C[C@H]1C,-4.5,6.1,/,-9.2[16.7 µM],19.8
C[C@H](CO)N1C[C@H](C)[C@@H](CN(C)S(C)(=O)=O)Oc2c(NC(=O)Cc3ccccc3)cccc2C1=O,2.1,30.5*,3.2,-37.7,2.3
C[C@@H]1CN([C@H](C)CO)C(=O)Cc2cc(NC(=O)Nc3ccc4c(c3)OCO4)ccc2O[C@H]1CN(C)Cc1ccncc1,0.5,/,/,/,9.5
COc1cc(/C=C2\SC(=S)N(NS(=O)(=O)c3ccccc3)C2=O)cc(OC)c1OC,-3.4,-22.0,-1.1,-15.4,-12.2
O=c1ccc2ccccc2c2ccccc12,-2.2,9.7,/,-3.2,-0.9
C[C@H](CO)N1C[C@H](C)[C@H](CN(C)S(=O)(=O)c2cccs2)Oc2ccc(NC(=O)Cc3ccccc3)cc2CC1=O,-1.6,/,/,95.5*[16.7 µM],/
C[C@H]1CN([C@@H](C)CO)C(=O)c2cc(NS(=O)(=O)c3cn(C)cn3)ccc2O[C@H]1CN(C)C(=O)Nc1ccc(C(F)(F)F)cc1,4.4,0.8,/,2.7[16.7 µM],7.2
O=C(Cc1nc2ccccc2[nH]1)c1cccc([N+](=O)[O-])c1,7.2,-5.3,6.7,73.4*,14.6
OC1(C#Cc2c(-c3ccsc3)sc3ccccc23)CCCCC1,2.6,4.1,/,8.8,88.0*
Cc1ccc(NC(=O)C(NC2CCCc3ccccc32)c2ccccc2)c([N+](=O)[O-])c1 (stereo not given),/,-1.8,-1.1,86.5*,-31.1

# Assay outcomes deposited in PubChem by Broad Institute.
